Laboratory results: ChEMBL document CHEMBL1914431, “Discovery of a novel series of nonacidic benzofuran EP1 receptor antagonists” (Bioorg Med Chem Lett, 2011)

Legend:
[1] = target: T1, Prostaglandin E2 receptor EP1 subtype (Homo sapiens, UniProt P34995); test: Displacement of [3H]GW875240X from human prostanoid EP1 receptor expressed in CHO-K1 cells after 45 mins by topcount liquid scintillation counting; type: cell-based
T1 sequence (P34995 whole entry): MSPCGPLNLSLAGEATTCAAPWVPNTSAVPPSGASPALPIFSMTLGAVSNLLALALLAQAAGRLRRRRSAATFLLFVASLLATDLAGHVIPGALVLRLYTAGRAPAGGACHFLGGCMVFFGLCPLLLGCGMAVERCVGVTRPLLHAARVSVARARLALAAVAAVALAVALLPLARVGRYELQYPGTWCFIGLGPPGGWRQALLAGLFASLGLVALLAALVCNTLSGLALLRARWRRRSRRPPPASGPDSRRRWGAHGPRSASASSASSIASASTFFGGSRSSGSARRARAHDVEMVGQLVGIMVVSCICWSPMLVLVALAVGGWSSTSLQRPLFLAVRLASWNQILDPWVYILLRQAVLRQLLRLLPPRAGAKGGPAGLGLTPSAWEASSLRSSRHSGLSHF
Outline: (§1)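 Radioligand binding at the EP1 receptor. Either [3H]-GW875240X or [3H]-PGE2 is the displaced ligand. Values are pIC50, means of at least three experiments.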

[2] = target: T2, Prostaglandin E2 receptor EP3 subtype (Homo sapiens, UniProt P43115); test: Antagonist activity at human recombinant EP3 receptor expressed in CHO-K1 cells assessed as inhibition of PGE2-mediated intracellular calcium mobilization by FLIPR method; type: functional, cell-based
T2 sequence (P43115 whole entry): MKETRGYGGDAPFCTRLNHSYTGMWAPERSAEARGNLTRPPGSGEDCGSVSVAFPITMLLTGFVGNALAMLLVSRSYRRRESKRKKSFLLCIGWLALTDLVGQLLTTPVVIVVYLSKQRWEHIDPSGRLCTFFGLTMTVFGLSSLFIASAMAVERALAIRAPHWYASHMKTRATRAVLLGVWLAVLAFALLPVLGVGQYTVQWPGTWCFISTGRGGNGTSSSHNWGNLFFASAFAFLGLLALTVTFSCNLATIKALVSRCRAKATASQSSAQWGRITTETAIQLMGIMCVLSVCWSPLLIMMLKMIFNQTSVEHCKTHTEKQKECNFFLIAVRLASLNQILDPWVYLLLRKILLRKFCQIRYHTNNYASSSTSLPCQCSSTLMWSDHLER

[3] = target: T1, Prostaglandin E2 receptor EP1 subtype; test: Displacement of [3H]PGE2 from human prostanoid EP1 receptor expressed in CHO-K1 cells after 30 mins by topcount liquid scintillation counting; type: cell-based; outline: as §1
[4] = target: T1, Prostaglandin E2 receptor EP1 subtype; test: Antagonist activity at human recombinant EP1 receptor expressed in CHO-K1 cells assessed as inhibition of PGE2-mediated intracellular calcium mobilization by FLIPR method; type: functional, cell-based
[5] = Drug level in blood of rat complete Freund's adjuvant-induced inflammatory pain model at 10 mg/kg, po after 1 hr; type: ADME, organism-based; parameters: dose 10 mg/kg, route oral; details: read-out: Drug uptake
Outline: (§2)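 Blood and brain samples are taken from CFA rats after oral dosing in 1% methylcellulose. Sampling is at 1 h post-dose, and at 3 h in the 5 mg/kg study. Concentrations are in µM or nM, n = 7 or n = 6 for blood and n = 3 for brain. The brain:blood ratio is calculated from the same rats.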

Brain = test: Fraction unbound in brain of po dosed rat complete Freund's adjuvant-induced inflammatory pain model; type: ADME, organism-based; details: in vivo
[6] = Volume of distribution at steady state in rat at 1 mg/kg, iv; type: ADME, organism-based; parameters: dose 1 mg/kg, route intravenous; details: in vivo, read-out: Vdss
[7] = Blood clearance in rat at 1 mg/kg, iv; type: ADME, organism-based; parameters: dose 1 mg/kg, route intravenous
[8] = Half life in rat at 1 mg/kg, iv; type: ADME, organism-based; parameters: dose 1 mg/kg, route intravenous; details: in vivo
[9] = Drug level in brain of rat complete Freund's adjuvant-induced inflammatory pain model at 10 mg/kg, po after 1 hr; type: ADME, organism-based; parameters: dose 10 mg/kg, route oral; details: read-out: Drug uptake; outline: as §2
Blood = test: Fraction unbound in blood of po dosed rat complete Freund's adjuvant-induced inflammatory pain model; type: ADME, organism-based; details: in vivo
Rattus norvegicus [10] = test: Analgesic activity in po dosed rat chronic joint pain model; type: functional
Outline: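 Rat joint pain model of chronic inflammatory pain. Oral dosing b.i.d. at 1, 3, 10 and 30 mg/kg, or at 0.3, 1, 3 and 10 mg/kg. Reversal of hypersensitivity is scored, with statistical significance testing, and ED50 is calculated.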

[11] = Ratio of drug level in brain to blood in rat complete Freund's adjuvant-induced inflammatory pain model at 10 mg/kg, po after 1 hr; type: ADME, organism-based; parameters: dose 10 mg/kg, route oral; details: read-out: BBR; outline: as §2
[12] = Lipophilicity, log D of compound at pH 7.4 by shake flask method; type: physicochemical; details: buffer
Outline: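 Log D is determined by the shake flask method at pH 7.4.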

Rattus norvegicus [13] = test: Analgesic activity in rat assessed as reversal of complete Freund's adjuvant-induced inflammatory pain at 10 mg/kg, po after 1 hr post dose; type: functional
Outline: (§3)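 Rat CFA inflammatory pain model. Oral dosing in 1% methylcellulose. Hypersensitivity reversal is read by weight bearing, at 1 h post-dose. The 5 mg/kg study was also read at 3 h. Dose-response groups were 3, 10 and 30 mg/kg, or 1, 3 and 10 mg/kg, with ED50 derived. Celecoxib at 10 mg/kg po served as the standard.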

Rattus norvegicus [14] = test: Analgesic activity in po dosed rat assessed as reversal of complete Freund's adjuvant-induced inflammatory pain after 1 hr post dose; type: functional; outline: as §3

## Cc1cc(NC(=O)CC2CCNCC2)nn1Cc1cc(Cl)cc2cc(-c3ccccc3)oc12
[1]
  IC50: 63.1 nM

## CCCc1cc2cc(Cl)cc(Cn3nc(C(=O)O)cc3C)c2o1
[1]
  IC50: 25.1 nM

## Cc1cc(C(=O)NC(C)C)nn1Cc1cc(Cl)cc2cc(-c3ccccc3)oc12
[1]
  IC50: 10 nM

## Cc1cc(C(=O)O)nn1Cc1cc(Cl)cc2cc(C3CC3)oc12
[1]
  IC50: 50.1 nM

## Cc1cc(C(=O)NCC2CCNCC2)nn1Cc1cc(Cl)cc2cc(-c3ccccc3)oc12
[1]
  IC50: 20 nM

## Cc1cc(C(=O)O)nn1Cc1cc(Cl)cc2cc(C(C)C)oc12
[2]
  Ki: 1000 nM
[3]
  IC50: 5.01 nM
[4]
  Ki: 0.398 nM

## Cc1cc(NC(=O)C2(F)CCNCC2)nn1Cc1cc(Cl)cc2cc(-c3ccccc3)oc12
[1]
  IC50: 39.8 nM

## CO[C@H]1CC[C@H](NC(=O)c2cc(C)n(Cc3cc(Cl)cc4cc(C(C)C)oc34)n2)CC1
[1]
  IC50: 316 nM

## Cc1cc(NC(=O)C2CCNCC2)nn1Cc1cc(Cl)cc2cc(-c3ccccc3)oc12
[1]
  IC50: 100 nM

## Cc1cc(C(=O)NC(C)(C)C)nn1Cc1cc(Cl)cc2cc(-c3ccccc3)oc12
[1]
  IC50: 10 nM
[5]
  concentration at 1 h: 381 nM
Brain
  Fu: 0.017%
[6]
  Vd: 4.3 L/kg
[7]
  clearance: 28 mL/min/kg
[8]
  half-life: 4.2 h
[9]
  concentration at 1 h: 112 nM
Blood
  Fu: 0.028%
Rattus norvegicus [10]
  ED50: 0.6 mg/kg
[11]
  Kp at 1 h: 0.3
[12]
  logD: 2.9
Rattus norvegicus [13]
  Activity: 95%
Rattus norvegicus [14]
  ED50: 5 mg/kg

## Cc1cc(C(=O)O)nn1Cc1cc(Cl)cn2cc(C(C)C)nc12
[3]
  IC50: 501 nM

## Cc1cc(-c2nc3ccccc3[nH]2)nn1Cc1cc(Cl)cc2cc(C(C)C)oc12
[3]
  IC50: 50.1 nM

## Cc1cc(C(=O)O)nn1Cc1cc(Cl)cc2cc(C(C)(C)C)oc12
[1]
  IC50: 63.1 nM

## Cc1cc(C(=O)O)nn1Cc1cc(Cl)cc2oc(C(C)C)cc12
[1]
  IC50: 251 nM

## Cc1cc(C(=O)O)nn1Cc1cc(Cl)cc2cc(C3CCCCC3)oc12
[1]
  IC50: 3.98 nM

## Cc1cc(C(N)=O)nn1Cc1cc(Cl)cc2cc(-c3ccccc3)oc12
[1]
  IC50: 5.01 nM
